Assay results as given in ChEMBL document CHEMBL5113430, “Evaluation of chromane derivatives: Promising privileged scaffolds for lead discovery within Alzheimer's disease” (Bioorg Med Chem, 2022).
The source made the active and inactive calls. The rule behind the calls is not given here.

Assays:
Acetylcholinesterase [1] = biological target: T1, Acetylcholinesterase (Electrophorus electricus, UniProt O42275); assay: Inhibition of electric eel AChE using […] as a substrate and measured for 125 sec by DTNB based Ellman's method
[2] = biological target: T2, Amine oxidase [flavin-containing] A (Homo sapiens, UniProt P21397); assay: Inhibition of recombinant MAO-A (unknown origin) expressed in baculovirus infected BTI cells assessed as reduction in 4-hydroxyquinoline level using kynuramine as a substrate at 1 uM incubated for 20 mins by discontinuous fluorimetric assay relative to control
T2 sequence (P21397 whole entry): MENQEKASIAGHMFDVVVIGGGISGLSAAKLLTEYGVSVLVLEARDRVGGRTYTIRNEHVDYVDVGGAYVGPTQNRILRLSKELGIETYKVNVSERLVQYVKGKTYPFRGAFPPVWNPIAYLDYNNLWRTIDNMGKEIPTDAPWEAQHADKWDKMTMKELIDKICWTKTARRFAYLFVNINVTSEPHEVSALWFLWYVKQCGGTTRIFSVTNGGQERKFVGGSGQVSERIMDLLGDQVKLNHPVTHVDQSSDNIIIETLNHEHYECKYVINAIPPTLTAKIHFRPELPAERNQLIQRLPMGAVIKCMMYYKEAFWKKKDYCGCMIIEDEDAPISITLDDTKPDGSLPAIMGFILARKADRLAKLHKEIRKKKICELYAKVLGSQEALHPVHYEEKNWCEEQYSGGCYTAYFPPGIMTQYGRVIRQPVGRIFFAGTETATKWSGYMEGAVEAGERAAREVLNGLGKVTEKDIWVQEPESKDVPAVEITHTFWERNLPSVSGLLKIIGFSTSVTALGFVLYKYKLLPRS
Procedure, shortened: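 Discontinuous fluorimetric assay with recombinant membrane-bound MAO-A and kynuramine at two-fold KM (KM = 30 μM). Test compound at 1 μM, from a 1 mM DMSO stock. Incubated 20 min at 37 °C, stopped with 2 N NaOH. 4-hydroxyquinoline read at ex 320 nm / em 405 nm. Percent inhibition against no-inhibitor control, mean ± SD of two independent experiments in duplicate.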

[3] = biological target: T3, Amine oxidase [flavin-containing] B (Homo sapiens, UniProt P27338); assay: Inhibition of recombinant MAO-B (unknown origin) expressed in baculovirus infected BTI cells assessed as reduction in 4-hydroxyquinoline level using kynuramine as a substrate at 1 uM incubated for 20 mins by discontinuous fluorimetric assay relative to control; details: read-out: INH
T3 sequence (P27338 whole entry): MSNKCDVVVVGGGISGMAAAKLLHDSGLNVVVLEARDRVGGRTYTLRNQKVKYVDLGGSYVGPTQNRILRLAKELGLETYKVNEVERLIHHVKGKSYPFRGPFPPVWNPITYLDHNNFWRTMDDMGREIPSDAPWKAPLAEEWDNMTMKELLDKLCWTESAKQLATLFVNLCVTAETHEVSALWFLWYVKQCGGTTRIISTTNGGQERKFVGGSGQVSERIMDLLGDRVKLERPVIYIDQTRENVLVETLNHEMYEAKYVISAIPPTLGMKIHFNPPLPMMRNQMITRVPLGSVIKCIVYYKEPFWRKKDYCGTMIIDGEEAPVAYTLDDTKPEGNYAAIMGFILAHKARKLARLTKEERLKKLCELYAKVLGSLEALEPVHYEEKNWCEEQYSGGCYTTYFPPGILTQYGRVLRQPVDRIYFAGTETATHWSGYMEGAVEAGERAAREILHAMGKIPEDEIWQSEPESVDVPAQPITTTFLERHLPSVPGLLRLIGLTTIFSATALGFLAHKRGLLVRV

Cholinesterase [4] = biological target: T4, Cholinesterase (Equus caballus, UniProt P81908); assay: Inhibition of Equine serum BuChE using S-butyrylthiocholine iodide as a substrate and measured for 125 sec by DTNB based Ellman's method
Cholinesterase [5] = biological target: T4, Cholinesterase; assay: Inhibition of Equine serum BuChE assessed as inhibitory constants for binding the free enzyme using S-butyrylthiocholine iodide as a substrate by Cornish-Bowden plot analysis
Procedure, shortened: (§1)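 Equine BuChE, Ellman method: 50 μM phosphate buffer pH 8.0, 0.975 mM DTNB, 1.25% DMSO, 25 °C, read at 405 nm over 125 s. Runs used 5 butyrylthiocholine levels (1/4 to 4 × KM) and 3–4 inhibitor levels giving roughly 30–80% inhibition. KM and Vmax came from nonlinear regression. Mode of inhibition and constants came from Cornish-Bowden plots.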

Cholinesterase [6] = biological target: T4, Cholinesterase; assay: Inhibition of Equine serum BuChE assessed as inhibitory constants for binding the enzyme-substrate complex using S-butyrylthiocholine iodide as a substrate by Cornish-Bowden plot analysis; procedure, shortened: as §1
[7] = biological target: Cholinesterase (Equus caballus) (UniProt P81908); assay: Inhibition of equine serum BuChE at 1.47 mM by STD-NMR spectroscopy
Procedure, shortened: (§2)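 STD-NMR with 5 μM equine BuChE in D2O; ligand stocks of 8.8 and 4.8 mM. Saturation times for buildup curves 0.25–5 s, total experiment time held at 6.5 s. Water suppression at 4.7 ppm, sweep width 20.03 ppm. Blanks checked for direct ligand saturation.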

[8] = biological target: T3, Amine oxidase [flavin-containing] B; assay: Inhibition of human MAO-B assessed as shielding effect on inhibitor […] at 0.016 mM incubated for 20 min by STD-NMR spectroscopy; details: 16 µM
Procedure, shortened: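 MAO-B incubated with the N-propargyl inhibitor and followed by 1H NMR, with spectra recorded every 5 min. The spectrum of inhibitor alone was compared with the inhibitor–enzyme mixture at 20 min, watching shifts of inhibitor protons, especially the propargyl proton. Ligand-only controls and blanks checked for direct saturation. Water suppression at 4.7 ppm.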

Acetylcholinesterase [9] = biological target: T1, Acetylcholinesterase; assay: Inhibition of electric eel AChE using […] as a substrate and measured upto 180 sec by DTNB based Ellman's method
[10] = biological target: Cholinesterase (Equus caballus) (UniProt P81908); assay: Inhibition of equine serum BuChE at 0.8 mM by STD-NMR spectroscopy; procedure, shortened: as §2

T4 sequence (P81908 whole entry): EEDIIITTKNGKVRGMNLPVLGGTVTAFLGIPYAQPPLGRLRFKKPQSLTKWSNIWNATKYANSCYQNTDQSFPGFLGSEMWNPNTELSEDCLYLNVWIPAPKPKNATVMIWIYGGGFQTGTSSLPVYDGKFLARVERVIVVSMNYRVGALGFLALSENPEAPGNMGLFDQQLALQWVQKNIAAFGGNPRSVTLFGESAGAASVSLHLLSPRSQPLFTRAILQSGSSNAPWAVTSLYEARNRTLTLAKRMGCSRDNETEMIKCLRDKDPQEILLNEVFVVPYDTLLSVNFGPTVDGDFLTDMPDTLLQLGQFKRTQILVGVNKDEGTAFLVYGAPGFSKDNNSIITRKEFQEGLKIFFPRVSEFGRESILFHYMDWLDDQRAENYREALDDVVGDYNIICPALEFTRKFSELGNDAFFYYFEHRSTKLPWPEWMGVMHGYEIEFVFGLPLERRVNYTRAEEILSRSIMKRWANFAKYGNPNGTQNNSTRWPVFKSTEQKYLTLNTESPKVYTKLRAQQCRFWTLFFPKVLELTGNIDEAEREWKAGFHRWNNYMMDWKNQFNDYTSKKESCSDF
T1 sequence (O42275 whole entry): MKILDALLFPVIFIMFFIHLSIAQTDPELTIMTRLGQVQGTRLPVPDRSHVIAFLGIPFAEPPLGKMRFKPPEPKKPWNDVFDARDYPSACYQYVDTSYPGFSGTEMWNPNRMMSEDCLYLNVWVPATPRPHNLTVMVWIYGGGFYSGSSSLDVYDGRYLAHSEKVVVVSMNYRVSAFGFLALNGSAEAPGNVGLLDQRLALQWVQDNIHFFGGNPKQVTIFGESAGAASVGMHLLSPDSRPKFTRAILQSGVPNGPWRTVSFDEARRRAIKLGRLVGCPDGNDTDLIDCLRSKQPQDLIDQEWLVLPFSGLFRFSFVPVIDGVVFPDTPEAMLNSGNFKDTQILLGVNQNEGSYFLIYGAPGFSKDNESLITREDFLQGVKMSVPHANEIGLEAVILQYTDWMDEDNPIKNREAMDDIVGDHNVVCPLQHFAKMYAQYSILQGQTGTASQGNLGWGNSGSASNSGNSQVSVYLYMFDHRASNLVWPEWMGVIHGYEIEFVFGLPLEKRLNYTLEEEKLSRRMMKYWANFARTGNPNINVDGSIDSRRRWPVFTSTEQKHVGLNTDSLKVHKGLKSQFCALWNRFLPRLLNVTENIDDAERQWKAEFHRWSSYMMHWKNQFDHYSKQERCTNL
Sequence of Cholinesterase (Equus caballus) (P81908 whole entry): as the sequence (P81908 whole entry) above

Row | Structure (SMILES) | IC50 (Acetylcholinesterase [1]) [µM] | inhibition at 1 µM [2] [%] | inhibition at 1 µM [3] [%] | IC50 (Cholinesterase [4]) [µM] | other results
1 | CC1(C)COc2c(ccc3cccnc23)C1=O | > 100 | 14.8 | 4.8 | 6.4 | –
2 | CC1(C)COc2ccc(C#N)cc2C1O (configuration not stated) | > 100 | – | – | 18 | –
3 | CC1(C)COc2ccccc2C1N (configuration not stated) | – | -3.8 | 3.7 | 38 | –
4 | CC1(C)COc2ccc3ccccc3c2C1=O | > 100 | 23.2 | 5.1 | 2.9 | Ki (Cholinesterase [5]): 2 µM; Ki (Cholinesterase [6]): 6.7 µM; inhibition [7]: Active
5 | C#CCN(Cc1ccccc1)C1c2ccccc2OCC1(C)C (configuration not stated) | – | -10.6 | 2.9 | – | –
6 | COc1cccc2c1C(O)C(C)(C)CO2 (configuration not stated) | > 100 | 11.5 | 5.3 | > 100 | –
7 | CC1(C)COc2ccc3ccccc3c2C1O (configuration not stated) | > 100 | – | – | 33 | –
8 | CCOc1cc(C#N)cc2c1OCC(C)(C)C2=O | > 100 | 20.5 | 4.7 | > 100 | –
9 | CC1(C)COc2c(OC(F)(F)F)cccc2C1=O | > 100 | – | – | 4.3 | –
10 | C#CCNC1c2cccc(OC)c2OCC1(C)C (configuration not stated) | – | 4.6 | 13.8 | – | –
11 | COc1cccc2c1OCC(C)(C)C2=O | > 100 | – | – | > 100 | –
12 | C[C@H](NCc1ccc(OCc2cccc(F)c2)cc1)C(N)=O [SAFINAMIDE] | – | 1.8 | – | – | –
13 | CC1(C)COc2cc(F)ccc2C1O (configuration not stated) | > 100 | – | – | 18 | –
14 | CC1(C)COc2cc3ccccc3cc2C1O (configuration not stated) | > 100 | – | – | 50 | –
15 | C#CCNC1c2ccccc2OCC1(C)C (configuration not stated) | – | – | 11.6 | – | inhibition (INH) [8]: Active
16 | CC1(C)COc2cc(F)c(F)cc2C1O (configuration not stated) | > 100 | – | – | 28 | –
17 | CC1(C)COc2ccc(F)cc2C1=O | > 100 | – | – | 33 | –
18 | Cc1ccc2c(c1)C(N)C(C)(C)CO2 (configuration not stated) | – | – | – | 67 | –
19 | C#CCN(Cc1ccccc1)C1c2cccc(OC)c2OCC1(C)C (configuration not stated) | – | 4.3 | 14.7 | – | –

Row | Structure (SMILES) | IC50 (Acetylcholinesterase [1]) [µM] | inhibition at 1 µM [2] [%] | inhibition at 1 µM [3] [%] | IC50 (Cholinesterase [4]) [µM] | other results
20 | C#CCN(C)CCCOc1ccc(Cl)cc1Cl [CLORGILINE] | – | 99.8 | – | – | –
21 | COc1cccc2c1C(=O)C(C)(C)CO2 | > 100 | 12.1 | 5.9 | 12 | –
22 | Cc1ccc2c(c1)C(O)C(C)(C)CO2 (configuration not stated) | > 100 | – | – | > 100 | –
23 | CC1(C)COc2ccc(F)cc2C1O (configuration not stated) | > 100 | 16.5 | 8.3 | > 100 | –
24 | CC1(C)COc2cc(F)ccc2C1=O | > 100 | – | – | > 100 | –
25 | CC1(C)COc2ccccc2C1O (configuration not stated) | > 100 | 24.3 | 8 | 40 | –
26 | CC1(C)COc2ccccc2C1=O | > 100 | 9.7 | 9.2 | 43 | –
27 | CC1(C)COc2cc3ccccc3cc2C1N (configuration not stated) | – | 13.3 | 7.5 | 8.9 | Ki (Cholinesterase [5]): 18 µM; Ki (Cholinesterase [6]): 11 µM
28 | CC1(C)COc2cc(F)c(F)cc2C1=O | > 100 | – | – | > 100 | –
29 | O=C1CC(OCCCCCSC(=S)N2CCCCC2)Oc2ccccc21 (configuration not stated) | – | – | – | – | IC50 (Acetylcholinesterase [9]): 0.1 µM
30 | CC1(C)COc2c(ccc3cccnc23)C1O (configuration not stated) | > 100 | – | – | 5 | Ki (Cholinesterase [5]): 7.2 µM; Ki (Cholinesterase [6]): 13.7 µM
31 | C#CCNC1c2cc(C)ccc2OCC1(C)C (configuration not stated) | – | -9.4 | -6.8 | – | –
32 | CCOc1cc(C#N)cc2c1OCC(C)(C)C2O (configuration not stated) | > 100 | – | – | 7.3 | –
33 | COc1cccc2c1OCC(C)(C)C2N (configuration not stated) | – | -0.7 | 4.3 | 7.6 | Ki (Cholinesterase [5]): 9 µM; Ki (Cholinesterase [6]): 19.1 µM; inhibition [10]: Active
34 | CC1(C)COc2ncccc2C1=O | > 100 | – | – | > 100 | –
35 | NC1CCOc2ccccc21 (configuration not stated) | – | -0.7 | 4.8 | – | –
36 | CC1(C)COc2cc3ccccc3cc2C1=O | > 100 | 16.4 | 27.7 | 3.1 | –
37 | CC1(C)COc2ccc3ccccc3c2C1N (configuration not stated) | – | 12.5 | 2.7 | 52 | –
